This is an account of results in ChEMBL document CHEMBL1133148 (Bioorg Med Chem Lett, 2000).

Test [1] concerns the target T1, Mu-type opioid receptor (Rattus norvegicus, UniProt P33535). The test can be described thus: Binding affinity towards Opioid receptor mu 1. The method, boiled down: (§1)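 Rat brain minus cerebellum, homogenised in 0.32 M sucrose and spun. The membrane pellet was preincubated 1 h at room temperature in Tris pH 7.5/NaCl to strip endogenous opioids. Filtration, scintillation counting.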

The target of test [2] is T1, Mu-type opioid receptor. In words: Concentration required for inhibition of [3H]DAMGO binding to Opioid receptor mu 1 in rat brain membranes. Format: cell membranes. The method, boiled down:
as §1

Some results are limits rather than exact numbers.

T1 sequence (P33535 whole entry): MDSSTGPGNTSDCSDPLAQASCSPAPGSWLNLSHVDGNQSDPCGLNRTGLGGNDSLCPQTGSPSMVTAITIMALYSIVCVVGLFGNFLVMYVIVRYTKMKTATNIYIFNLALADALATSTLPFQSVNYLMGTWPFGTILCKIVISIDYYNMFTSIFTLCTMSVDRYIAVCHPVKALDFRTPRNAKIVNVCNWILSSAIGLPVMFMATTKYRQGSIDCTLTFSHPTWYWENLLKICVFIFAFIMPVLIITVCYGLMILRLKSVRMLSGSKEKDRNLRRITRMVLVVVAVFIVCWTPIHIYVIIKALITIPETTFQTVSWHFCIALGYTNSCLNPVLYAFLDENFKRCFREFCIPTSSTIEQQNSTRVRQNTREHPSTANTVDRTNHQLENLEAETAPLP

What is called Ki is a measure of affinity in units of concentration, obtained from inhibition or displacement. Low values mean higher affinity, high ones lower affinity. Turning to `NC(=O)[C@H](Cc1ccccc1)NC(=O)[C@H](Cc1c[nH]c2ccccc12)NC(=O)[C@@H]1CCCN1C(=O)CC(N)c1ccc(O)cc1` (stereo partly drawn), the inhibitory constant (Ki) in test [1] is greater than 1000 nM.
Broadly, the IC50 is the midpoint of a concentration-inhibition curve. A higher IC50 goes with weaker potency. `NC(=O)[C@H](Cc1ccccc1)NC(=O)[C@H](Cc1c[nH]c2ccccc12)NC(=O)C[C@@H]1CCCN1C(=O)[C@@H](N)Cc1ccc(O)cc1` returned a 50% inhibitory concentration (IC50) in test [2] of 72 nM. The molecule also showed a Ki in test [1] of 10.4 nM.
In test [1], `NC(=O)[C@H](Cc1ccccc1)NC(=O)CC(NC(=O)[C@@H]1CCCN1C(=O)C(N)Cc1ccc(O)cc1)c1c[nH]c2ccccc12` (single isomer, unassigned) showed a Ki greater than 1000 nM.
The molecule `NC(=O)[C@H](Cc1ccccc1)NC(=O)[C@H](Cc1c[nH]c2ccccc12)NC(=O)C[C@H]1CCCN1C(=O)[C@@H](N)Cc1ccc(O)cc1` returned an IC50 in test [2] of 1.8 nM. This molecule also gave an inhibition constant Ki in test [1] of 0.33 nM.
As to `NC(=O)CC(NC(=O)[C@H](Cc1c[nH]c2ccccc12)NC(=O)[C@@H]1CCCN1C(=O)[C@@H](N)Cc1ccc(O)cc1)c1ccccc1` (stereo partly drawn), in test [2], the half-maximal inhibitory concentration (IC50) is 680 nM. The inhibition constant (Ki) in test [1] is 908 nM.
